Reference: PMC5164959 (Biochemical pharmacology, 2016)
Where “and” joins values, the source holds several entries; their conditions need not be identical. Equal entries are not always repeated.

Legend:
PKC [1] = experiment: PKC activation: phosphorylation of PKC substrates by western blot in U251 cells; type: cell-based, human; conditions: treatment for 30 min
Summary of the method: (§1)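 Glioblastoma cells were treated 30 min with 4 or 40 μM test compound or 100 nM PMA, with or without 1 h pretreatment with 500 nM bisindolylmaleimide II. Cleared Triton lysates (50 μg) were run on 8.75% SDS-PAGE and probed with phospho-(Ser) PKC substrate antibody, detected by alkaline phosphatase chemiluminescence. Three independent experiments were quantified.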

DGKα [2] = biological target: T1, DGKα (Rattus norvegicus, UniProt P51556); experiment: Kinase assay with purified DGKα and PC:DAG:PS liposomes; type: biochemical; conditions: for Vmax (ATP): ATP-dependent activity, 5 mol% DAG; for Vmax (DAG): DAG-dependent activity, 1 mM ATP; for Decrease of Vmax of purified DGKα: 0.5 mol% drug
Summary of the method: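 Rat FLAG-DGKα was expressed in HeLa cells by adenovirus (72 h) and purified on FLAG M2 beads. Reactions contained buffer B (MOPS pH 7.5), 1 mM CaCl2, 1 mM DTT and 4.75 mM PC:PS:DAG liposomes (5 mol% DAG), with test compound built into the liposomes at 0.5 or 2.0 mol% or added from DMSO. Reactions with [γ32P]-ATP ran 15 min at 25°C. Km and Vmax came from Michaelis-Menten non-linear regression.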

DGKι = DGKι (Homo sapiens, UniProt O75912); experiment: Kinase assay with HEK 293T cell homogenate over-expressing DGKι; type: biochemical
DGKα [3] = biological target: T1, DGKα; experiment: Kinase assay with HEK 293T cell homogenate over-expressing DGKα; type: biochemical
Summary of the method: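 Each reaction held 5 μg homogenate protein, 2 mM extruded PC:PS:DAG liposomes (10 mol% dioleoyl, dioctanoyl or stearoyl-arachidonoyl DAG), buffer B, 1 mM DTT, 1 mM CaCl2 and 1 mM [γ32P]-ATP, run 20 min at 30°C. Test compounds came from DMSO stocks. 32P-PA was counted, normalized to GFP lysate and to DMSO control; IC50 from log[inhibitor] versus normalized response.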

PKC [4] = experiment: PKC activation: phosphorylation of PKC substrates by western blot in U87 cells; type: cell-based, human; conditions: treatment for 30 min
Summary of the method: as §1

DGKθ = DGKθ (Homo sapiens, UniProt P52824); experiment: Kinase assay with HEK 293T cell homogenate over-expressing DGKθ; type: biochemical; conditions: 20 μM inhibitor, dioleoyl DAG liposomes
Summary of the method: (§2)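 Reactions without CaCl2 contained 5 μg homogenate, 2 mM liposomes (10 mol% dioleoyl DAG, 40 mol% PS, 50 mol% PC), buffer B, 1 mM DTT and [γ32P]-ATP, 20 min at 30°C. Test compound was added from DMSO. Extracted 32P-lipid was counted, GFP-lysate normalized, and expressed as percent of DMSO control.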

DGKβ = DGKβ (Rattus norvegicus, UniProt P49621); experiment: Kinase assay with HEK 293T cell homogenate over-expressing DGKβ; type: biochemical; conditions: 20 μM inhibitor, dioleoyl DAG liposomes
Summary of the method: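 Reactions contained 5 μg homogenate, 2 mM liposomes (10 mol% dioleoyl DAG, 40 mol% PS, 50 mol% PC), buffer B, 1 mM DTT, 1 mM CaCl2 and [γ32P]-ATP, 20 min at 30°C. Test compound was added from DMSO. Organic-phase 32P was counted and expressed as percent of DMSO control after subtracting the GFP-lysate background.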

PKC [5] = experiment: PKC activation: phosphorylation of PKC substrates by western blot in HeLa cells; type: cell-based, human
Summary of the method: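 HeLa cells were grown in DMEM with 5% FBS and treated 30 min with 4 or 40 μM test compound or 100 nM PMA, with or without 1 h pretreatment with 500 nM bisindolylmaleimide II. In separate runs, a 5-HT2AR agonist (10 μM, 6 h) was given with or without 40 μM antagonist. Lysates (50 μg) were immunoblotted for phospho-(Ser) PKC substrates; four independent experiments were quantified.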

[6] = cited from earlier work
DGKδ = DGKδ (Homo sapiens, UniProt Q16760); experiment: Kinase assay with HEK 293T cell homogenate over-expressing DGKδ; type: biochemical; conditions: 20 μM inhibitor, dioleoyl DAG liposomes
Summary of the method: as §2

5-HT2C [7] = biological target: T2, 5-HT2C (Homo sapiens, UniProt P28335); experiment: Antagonist functional assay; type: cell-based; conditions: read-out: Percent Inhibition of Agonist Response 5-HT2C
T2 sequence (P28335 33-458): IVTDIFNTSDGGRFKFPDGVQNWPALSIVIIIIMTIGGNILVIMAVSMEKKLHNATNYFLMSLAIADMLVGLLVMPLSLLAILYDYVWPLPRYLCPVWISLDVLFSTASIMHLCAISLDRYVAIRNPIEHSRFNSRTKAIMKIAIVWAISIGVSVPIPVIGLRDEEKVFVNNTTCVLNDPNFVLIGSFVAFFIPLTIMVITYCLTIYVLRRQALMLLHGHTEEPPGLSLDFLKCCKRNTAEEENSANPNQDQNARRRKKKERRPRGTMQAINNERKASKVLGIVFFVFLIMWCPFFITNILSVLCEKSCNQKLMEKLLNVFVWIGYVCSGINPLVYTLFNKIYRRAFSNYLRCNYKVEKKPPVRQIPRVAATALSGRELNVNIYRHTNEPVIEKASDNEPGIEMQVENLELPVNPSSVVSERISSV
Summary of the method: (§3)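 Run by the NIMH PDSP as cell-based antagonist-mode functional assays. Test compounds were applied at 10 μM. The read-out was percent inhibition of the response to an EC90 concentration of a reference agonist; that concentration was determined empirically for each receptor.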

5-HT2A [8] = biological target: T3, 5-HT2A (Homo sapiens, UniProt P28223); experiment: Radioligand competition binding assay
5-HTRs = experiment: Agonist functional assays at 5 serotonin receptors; type: cell-based; conditions: 5 receptors where low Ki values were observed; data not shown
5-HT2C [9] = biological target: T2, 5-HT2C; experiment: Radioligand competition binding assay
5-HT3 = 5-HT3 (Homo sapiens, UniProt P46098); experiment: Radioligand competition binding assay; conditions: read-out: Percent Inhibition of Binding 5-HT3
Summary of the method: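 Run by the NIMH PDSP as a radioligand competition binding primary screen. Test compounds were applied at 10 μM, and the read-out was mean percent inhibition of radioligand binding (n=4).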

5-HT1A = biological target: T4, 5-HT1A (Homo sapiens, UniProt P08908); experiment: Radioligand competition binding assay
T4 sequence (P08908 1-422): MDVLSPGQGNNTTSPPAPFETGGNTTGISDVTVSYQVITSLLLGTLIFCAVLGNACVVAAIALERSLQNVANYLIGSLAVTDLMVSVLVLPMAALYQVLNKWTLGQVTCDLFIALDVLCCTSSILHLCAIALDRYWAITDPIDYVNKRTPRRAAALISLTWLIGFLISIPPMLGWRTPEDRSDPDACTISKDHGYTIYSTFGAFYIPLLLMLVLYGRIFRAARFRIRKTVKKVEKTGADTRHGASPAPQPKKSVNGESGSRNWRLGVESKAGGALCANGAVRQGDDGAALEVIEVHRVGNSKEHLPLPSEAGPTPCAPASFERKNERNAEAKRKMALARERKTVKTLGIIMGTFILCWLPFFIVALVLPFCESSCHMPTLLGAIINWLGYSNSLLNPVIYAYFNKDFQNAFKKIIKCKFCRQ

5-HT7 [10] = biological target: T5, 5-HT7 (Homo sapiens, UniProt P34969); experiment: Radioligand competition binding assay
Summary of the method: (§4)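 Run by the NIMH PDSP as radioligand competition binding assays. The primary screen used 10 μM test compound and reported mean percent inhibition of radioligand binding (n=4); above 50% counted as significant. At those receptors, IC50 values came from non-linear regression of competition binding isotherms and were converted to Ki with the Cheng-Prusoff equation.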

5-HT5A = 5-HT5A (Homo sapiens, UniProt P47898); experiment: Radioligand competition binding assay
Summary of the method: as §4

5-HT1D [11] = biological target: T6, 5-HT1D (Homo sapiens, UniProt P28221); experiment: Antagonist functional assay; type: cell-based; conditions: read-out: Percent Inhibition of Agonist Response 5-HT1D
Summary of the method: as §3

5-HT2B [12] = biological target: T7, 5-HT2B (Homo sapiens, UniProt P41595); experiment: Antagonist functional assay; type: cell-based; conditions: read-out: Percent Inhibition of Agonist Response 5-HT2B
Summary of the method: as §3

5-HT2B [13] = biological target: T7, 5-HT2B; experiment: Radioligand competition binding assay
5-HT6 = 5-HT6 (Homo sapiens, UniProt P50406); experiment: Radioligand competition binding assay
Summary of the method: as §4

5-HT7 [14] = biological target: T5, 5-HT7; experiment: Antagonist functional assay; type: cell-based; conditions: read-out: Percent Inhibition of Agonist Response 5-HT7
Summary of the method: as §3

5-HT1D [15] = biological target: T6, 5-HT1D; experiment: Radioligand competition binding assay
Summary of the method: as §4

5-HT2A [16] = biological target: T3, 5-HT2A; experiment: Antagonist functional assay; type: cell-based; conditions: read-out: Percent Inhibition of Agonist Response 5-HT2A
Summary of the method: as §3

5-HT1B = 5-HT1B (Homo sapiens, UniProt P28222); experiment: Radioligand competition binding assay; conditions: read-out: Percent Inhibition of Binding 5-HT1B
Summary of the method: as §4

T5 sequence (P34969 whole entry, species assumed): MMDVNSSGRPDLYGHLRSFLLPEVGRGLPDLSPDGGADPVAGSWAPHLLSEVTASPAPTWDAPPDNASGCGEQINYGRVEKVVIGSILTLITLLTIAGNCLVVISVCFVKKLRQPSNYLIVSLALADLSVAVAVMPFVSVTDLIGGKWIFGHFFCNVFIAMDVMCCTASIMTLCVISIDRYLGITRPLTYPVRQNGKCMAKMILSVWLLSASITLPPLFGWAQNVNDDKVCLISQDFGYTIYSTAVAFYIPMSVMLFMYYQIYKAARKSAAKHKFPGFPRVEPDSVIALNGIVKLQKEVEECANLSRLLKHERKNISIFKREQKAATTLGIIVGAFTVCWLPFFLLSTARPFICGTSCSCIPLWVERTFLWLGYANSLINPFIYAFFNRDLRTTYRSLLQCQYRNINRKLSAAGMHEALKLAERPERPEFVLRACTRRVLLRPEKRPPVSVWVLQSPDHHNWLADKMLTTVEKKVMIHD
Sequence of DGKι (O75912 1-1065 isoform O75912-1): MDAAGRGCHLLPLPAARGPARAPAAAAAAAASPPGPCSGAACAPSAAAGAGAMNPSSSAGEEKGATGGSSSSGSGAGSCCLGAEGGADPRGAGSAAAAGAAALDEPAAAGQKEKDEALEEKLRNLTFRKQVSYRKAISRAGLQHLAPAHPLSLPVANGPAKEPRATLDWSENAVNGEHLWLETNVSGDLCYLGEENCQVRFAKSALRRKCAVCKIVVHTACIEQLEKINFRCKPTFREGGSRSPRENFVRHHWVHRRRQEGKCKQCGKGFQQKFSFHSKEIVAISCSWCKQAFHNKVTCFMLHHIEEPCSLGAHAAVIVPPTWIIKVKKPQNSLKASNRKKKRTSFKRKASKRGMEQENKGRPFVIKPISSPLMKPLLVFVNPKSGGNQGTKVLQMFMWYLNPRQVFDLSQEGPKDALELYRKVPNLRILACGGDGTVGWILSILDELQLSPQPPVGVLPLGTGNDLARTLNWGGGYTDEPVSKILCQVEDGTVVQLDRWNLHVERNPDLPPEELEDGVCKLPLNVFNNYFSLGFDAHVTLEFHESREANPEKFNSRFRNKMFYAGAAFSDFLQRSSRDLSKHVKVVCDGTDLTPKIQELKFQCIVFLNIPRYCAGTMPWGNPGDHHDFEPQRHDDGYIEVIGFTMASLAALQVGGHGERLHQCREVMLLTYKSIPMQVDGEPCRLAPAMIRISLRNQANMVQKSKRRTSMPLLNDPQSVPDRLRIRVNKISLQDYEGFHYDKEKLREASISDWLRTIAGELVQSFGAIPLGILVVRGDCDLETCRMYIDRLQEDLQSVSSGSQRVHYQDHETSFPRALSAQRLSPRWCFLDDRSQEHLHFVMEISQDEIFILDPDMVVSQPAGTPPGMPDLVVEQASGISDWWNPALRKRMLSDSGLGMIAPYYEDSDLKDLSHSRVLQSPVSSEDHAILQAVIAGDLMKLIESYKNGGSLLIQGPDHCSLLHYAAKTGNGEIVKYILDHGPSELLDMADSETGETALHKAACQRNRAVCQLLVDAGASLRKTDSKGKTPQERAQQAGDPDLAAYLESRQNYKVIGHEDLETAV
T6 sequence (P28221 whole entry, species assumed): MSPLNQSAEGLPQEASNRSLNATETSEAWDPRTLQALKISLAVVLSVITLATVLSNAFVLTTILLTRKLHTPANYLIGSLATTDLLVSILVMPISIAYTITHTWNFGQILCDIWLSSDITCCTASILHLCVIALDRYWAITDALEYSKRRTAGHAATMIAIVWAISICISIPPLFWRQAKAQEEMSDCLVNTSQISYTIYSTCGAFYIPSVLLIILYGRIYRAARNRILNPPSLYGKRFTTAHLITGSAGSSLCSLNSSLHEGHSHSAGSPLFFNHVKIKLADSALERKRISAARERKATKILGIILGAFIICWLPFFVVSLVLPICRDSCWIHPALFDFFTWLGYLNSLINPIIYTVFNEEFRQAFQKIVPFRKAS
T7 sequence (P41595 whole entry, species assumed): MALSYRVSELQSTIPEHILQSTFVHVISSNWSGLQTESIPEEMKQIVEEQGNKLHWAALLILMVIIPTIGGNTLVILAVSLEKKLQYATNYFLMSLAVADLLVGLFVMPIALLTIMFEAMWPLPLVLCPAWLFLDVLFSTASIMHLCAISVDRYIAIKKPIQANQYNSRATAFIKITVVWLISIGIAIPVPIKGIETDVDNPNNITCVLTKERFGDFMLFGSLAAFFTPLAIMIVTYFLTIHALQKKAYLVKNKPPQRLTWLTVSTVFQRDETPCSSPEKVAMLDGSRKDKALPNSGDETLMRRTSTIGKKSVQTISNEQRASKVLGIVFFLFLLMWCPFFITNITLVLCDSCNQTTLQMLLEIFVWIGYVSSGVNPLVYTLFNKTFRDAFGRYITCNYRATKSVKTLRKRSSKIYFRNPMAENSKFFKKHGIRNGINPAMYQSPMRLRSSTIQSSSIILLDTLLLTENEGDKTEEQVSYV
T1 sequence (P51556 whole entry): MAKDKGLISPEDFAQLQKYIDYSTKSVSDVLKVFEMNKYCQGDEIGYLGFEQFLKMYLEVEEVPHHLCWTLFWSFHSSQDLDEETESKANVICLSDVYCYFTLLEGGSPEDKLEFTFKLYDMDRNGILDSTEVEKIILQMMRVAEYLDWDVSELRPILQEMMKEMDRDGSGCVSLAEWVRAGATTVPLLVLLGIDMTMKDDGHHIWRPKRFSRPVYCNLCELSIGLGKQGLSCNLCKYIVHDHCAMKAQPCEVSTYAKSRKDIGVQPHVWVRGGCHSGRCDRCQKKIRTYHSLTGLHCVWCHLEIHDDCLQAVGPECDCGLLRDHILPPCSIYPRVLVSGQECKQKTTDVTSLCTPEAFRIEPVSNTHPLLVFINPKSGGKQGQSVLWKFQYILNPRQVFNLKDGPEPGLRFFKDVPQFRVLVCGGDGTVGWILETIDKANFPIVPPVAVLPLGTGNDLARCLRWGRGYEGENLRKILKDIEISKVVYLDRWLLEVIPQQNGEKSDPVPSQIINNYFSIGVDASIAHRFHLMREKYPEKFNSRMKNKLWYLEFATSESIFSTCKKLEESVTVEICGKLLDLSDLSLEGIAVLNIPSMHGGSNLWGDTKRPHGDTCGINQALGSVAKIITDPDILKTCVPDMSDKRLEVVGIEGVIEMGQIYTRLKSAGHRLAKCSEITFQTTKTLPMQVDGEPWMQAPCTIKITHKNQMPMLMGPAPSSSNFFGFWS
T3 sequence (P28223 whole entry, species assumed): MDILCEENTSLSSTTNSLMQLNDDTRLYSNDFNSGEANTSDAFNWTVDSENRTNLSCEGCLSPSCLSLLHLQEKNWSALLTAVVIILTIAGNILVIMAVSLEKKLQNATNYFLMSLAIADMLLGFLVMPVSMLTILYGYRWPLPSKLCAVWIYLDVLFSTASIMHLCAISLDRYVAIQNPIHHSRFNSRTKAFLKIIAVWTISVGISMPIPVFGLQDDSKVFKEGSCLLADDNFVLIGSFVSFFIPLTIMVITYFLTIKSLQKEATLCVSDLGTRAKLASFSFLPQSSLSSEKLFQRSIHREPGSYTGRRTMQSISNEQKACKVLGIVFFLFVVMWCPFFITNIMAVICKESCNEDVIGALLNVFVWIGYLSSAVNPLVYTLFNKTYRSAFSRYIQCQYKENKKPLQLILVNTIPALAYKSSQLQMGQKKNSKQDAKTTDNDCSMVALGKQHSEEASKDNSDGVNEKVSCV
Sequence of 5-HT5A (P47898 whole entry, species assumed): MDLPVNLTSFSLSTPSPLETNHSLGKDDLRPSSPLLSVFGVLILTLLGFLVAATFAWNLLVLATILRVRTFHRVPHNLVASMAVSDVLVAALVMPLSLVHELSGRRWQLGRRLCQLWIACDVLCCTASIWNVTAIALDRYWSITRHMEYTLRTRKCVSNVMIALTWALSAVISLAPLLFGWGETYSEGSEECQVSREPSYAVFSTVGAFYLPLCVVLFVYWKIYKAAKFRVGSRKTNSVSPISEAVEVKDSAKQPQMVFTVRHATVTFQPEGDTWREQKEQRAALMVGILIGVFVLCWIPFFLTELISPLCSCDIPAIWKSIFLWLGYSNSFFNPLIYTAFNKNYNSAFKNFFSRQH
Sequence of 5-HT6 (P50406 whole entry, species assumed): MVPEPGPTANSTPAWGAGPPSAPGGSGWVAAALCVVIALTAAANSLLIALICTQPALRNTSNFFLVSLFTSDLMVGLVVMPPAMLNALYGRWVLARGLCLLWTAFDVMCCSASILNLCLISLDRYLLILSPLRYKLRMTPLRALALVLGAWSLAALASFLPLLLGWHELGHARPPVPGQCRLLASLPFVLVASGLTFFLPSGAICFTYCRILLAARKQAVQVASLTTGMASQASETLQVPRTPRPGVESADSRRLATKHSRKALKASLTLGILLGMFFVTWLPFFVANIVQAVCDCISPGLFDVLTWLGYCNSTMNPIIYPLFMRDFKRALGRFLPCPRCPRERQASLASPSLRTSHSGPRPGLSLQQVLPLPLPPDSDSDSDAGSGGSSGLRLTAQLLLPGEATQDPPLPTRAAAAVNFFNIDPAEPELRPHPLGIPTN
Sequence of 5-HT3 (P46098 24-478, species assumed): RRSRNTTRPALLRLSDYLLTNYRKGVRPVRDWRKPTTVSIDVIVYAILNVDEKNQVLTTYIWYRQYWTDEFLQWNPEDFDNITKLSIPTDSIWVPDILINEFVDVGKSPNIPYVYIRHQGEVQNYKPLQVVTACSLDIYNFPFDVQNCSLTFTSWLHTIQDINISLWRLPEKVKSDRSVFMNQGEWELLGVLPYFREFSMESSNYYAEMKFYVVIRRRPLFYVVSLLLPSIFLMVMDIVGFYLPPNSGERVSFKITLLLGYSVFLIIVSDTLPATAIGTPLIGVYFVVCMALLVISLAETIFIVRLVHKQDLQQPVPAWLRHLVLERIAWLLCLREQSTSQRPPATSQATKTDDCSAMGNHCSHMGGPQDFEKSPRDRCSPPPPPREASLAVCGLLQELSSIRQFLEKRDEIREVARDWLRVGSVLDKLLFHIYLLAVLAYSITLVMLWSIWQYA

Cc1nc2sccn2c(=O)c1CCN1CCC(=C(c2ccc(F)cc2)c2ccc(F)cc2)CC1 [ritanserin]
Activation of PKC (PKC [1]): not in U251 cells | Vmax (ATP) (DGKα [2]; 0.5 mol% drug in liposomes): 20 ± 1 nmol/min/mg | Vmax (DAG) (DGKα [2]; 0.5 mol% drug in liposomes): 17 ± 2 nmol/min/mg | Decrease of Vmax of purified DGKα (DGKα [2]; in the context of ATP): greater than 50% | Decrease of Vmax of purified DGKα (DGKα [2]; in the context of DAG): greater than 50% | Vmax (ATP) (DGKα [2]; 2.0 mol% drug in liposomes): 12 ± 0.01 ^† nmol/min/mg | Vmax (DAG) (DGKα [2]; 2.0 mol% drug in liposomes): 11 ± 2 nmol/min/mg | Activity of DGKι, percent of control (DGKι; 20 μM inhibitor, dioleoyl DAG liposomes, cell homogenate): not detectably inhibited | IC50 (DGKι; IC50 for DGKι, cell homogenate, 1 mM ATP, 10 mol% DAG): 55000 to 65000 nM and ~60000 nM | IC50 for DGKι relative to IC50 for DGKα (DGKι; fold higher than IC50 for DGKα): 2–3 fold | IC50 (DGKα [3]): ~15000 nM | Activity of DGKα, percent of control (DGKα [3]; 20 μM inhibitor, liposomes with dioleoyl DAG, cell homogenate): decreased by about half | Potency against DGKα with other DAG species (DGKα [3]; 20 μM, liposomes containing dioctanoyl or stearoyl arachidonoyl DAG): similarly potent | Activation of PKC (PKC [4]): activate PKC | Activity of DGKθ, percent of control (DGKθ): not detectably inhibited | Activity of DGKβ, percent of control (DGKβ): not detectably inhibited | Increase in phosphorylation of PKC downstream targets (PKC [5]; 40 μM, 30 min): about 2.5 fold | Adverse side effects [6]: few adverse side effects | Oral bioavailability [6]: orally bioavailable | half-life ([6]; in humans): approximately 40 hours | Activity of DGKδ, percent of control (DGKδ): not detectably inhibited

O=C(c1ccc(F)cc1)C1CCN(CCn2c(=O)[nH]c3ccccc3c2=O)CC1 [ketanserin]
Activation of PKC (PKC [1]): does not activate PKC | IC50 (DGKα [2]): 264000 nM | Activation of PKC (PKC [4]): does not activate PKC | Effect on TCB-2-induced PKC activation (PKC [5]; 40 μM ketanserin co-treatment with 10 μM TCB-2 for 6 h): inhibited the ability of TCB-2 to activate PKC | Activation of PKC (PKC [5]; 40 μM ketanserin, 30 min): no activation of PKC was observed

CCCCCCCCCCCCCC(=O)O[C@@H]1[C@@H](C)[C@@]2(O)[C@@H](C=C(CO)C[C@]3(O)C(=O)C(C)=C[C@@H]23)[C@@H]2C(C)(C)[C@]12OC(C)=O [PMA, Phorbol 12-myristate 13-acetate]
Increase in phosphorylation of PKC downstream targets (PKC [5]; 100 nM PMA, 30 min): greater than 3 fold

CN1CCCC1CCn1cc(C2=C(c3c[nH]c4ccccc34)C(=O)NC2=O)c2ccccc21 (centres unmarked) [bis, bisindolylmaleimide II]
Change in basal PKC activity (PKC [5]; 500 nM bis alone for 1 h): did not see any changes in basal PKC activity

O=c1c2ccccc2[nH]c(=S)n1CCN1CCC(=C(c2ccc(F)cc2)c2ccc(F)cc2)CC1 [R59949, 3-[2-(4-[bis-(4-fluorophenyl)methylene]-1-piperidinyl)ethyl]-2,3-dihydro-2-thioxo-4(1H)quinazolinone]
inhibition at 10 µM (5-HT2C [7]): 28.1% | Ki (5-HT2A [8]): 9.2 nM | inhibition at 10 µM (5-HT2A [8]; read-out: Percent Inhibition of Binding 5-HT2A): 94.2% | Agonist activity at 5-HTRs (5-HTRs): very low to no activity | Ki (5-HT2C [9]): 46 nM | inhibition at 10 µM (5-HT2C [9]; read-out: Percent Inhibition of Binding 5-HT2C): 72.2% | inhibition at 10 µM (5-HT3): 0.7% | Ki (5-HT1A): 2000 nM | inhibition at 10 µM (5-HT1A; read-out: Percent Inhibition of Binding 5-HT1A): 61.1% | Ki (5-HT7 [10]): 681 nM | inhibition at 10 µM (5-HT7 [10]; read-out: Percent Inhibition of Binding 5-HT7): 82.8% | Ki (5-HT5A): 3250 nM | inhibition at 10 µM (5-HT5A; read-out: Percent Inhibition of Binding 5-HT5A): 71.6% | inhibition at 10 µM (5-HT1D [11]): 136% | inhibition at 10 µM (5-HT2B [12]): 99.4% | Ki (5-HT2B [13]): 80 nM | inhibition at 10 µM (5-HT2B [13]; read-out: Percent Inhibition of Binding 5-HT2B): 96.9% | Ki (5-HT6): 3070 nM | inhibition at 10 µM (5-HT6; read-out: Percent Inhibition of Binding 5-HT6): 71.8% | inhibition at 10 µM (5-HT7 [14]): 32.9% | Ki (5-HT1D [15]): 64.5 nM | inhibition at 10 µM (5-HT1D [15]; read-out: Percent Inhibition of Binding 5-HT1D): 76.7% | inhibition at 10 µM (5-HT2A [16]): 101% | inhibition at 10 µM (5-HT1B): 20.3%

COc1cc(Br)c(OC)c2c1[C@H](CN)C2 [TCB-2]
PKC activity (PKC [5]; 10 μM TCB-2 for 6 h): significant elevation of PKC activity
